An excerpt weighted towards active compounds, which were near 2.6% of everything screened.
Calb FLC: affects C. albicans growth with fluconazole | C. albicans CaCi-2 (fluconazole-resistant clinical isolate) + fluconazole, Alamar Blue growth, 48 h | growth inhibition, % (no concentration beside the values) | hit rate 0.57% among 300,000;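 active = growth inhibition above about 58% in most replicates, limit read from the data, passing the limit was not always enough; inconclusive = exactly half the replicates above a set limit; inactive = most replicates below a set limit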;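 note: all wells also contain fluconazole at 8 µg/ml as a sub-toxic cotreatment; 0% = median of DMSO wells and 100% = median of geldanamycin control wells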
PHOSPHO1 block: blocks human PHOSPHO1 phosphatase activity | recombinant PHOSPHO1, absorbance phosphatase assay | inhibition, % at 13.3 µM | hit rate 1.1% among 290,000 | Q8TCT1; in the data active = inhibition above about 60%
VIM-2 inh: inhibitors of Pseudomonas aeruginosa VIM-2 metallo-beta-lactamase. inhibition, % at 5.6 µM. hit rate 0.89% among 290,000. purified VIM-2, nitrocefin hydrolysis, epi-absorbance fluorescence. AID 1527;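 active = inhibition above the mean of all tested compounds plus 3 SD, cutoff set per screening run, cut at about 7.5% in these data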;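 note: red hydrolysis product quenches plate fluorescence so inhibitors raise well fluorescence; 0% = enzyme with DMSO and 100% = DMSO without enzyme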
ARFGAP1 inh: inhibits rat ARF GTPase activating protein 1. Q62848. Arfgap1-stimulated ARF1 GTP hydrolysis, GDP FP detection. inhibition, % at 16.5 µM. hit rate 0.26% among 360,000. AID 651572;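 active = inhibition above a per-plate limit, mean inhibition of low control wells plus 3 SD, cut at about 25% in these data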;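 note: 0% = DMSO wells with enzyme and 100% = wells lacking Arfgap1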
Target sequence (Q62848 1-136 limits assumed): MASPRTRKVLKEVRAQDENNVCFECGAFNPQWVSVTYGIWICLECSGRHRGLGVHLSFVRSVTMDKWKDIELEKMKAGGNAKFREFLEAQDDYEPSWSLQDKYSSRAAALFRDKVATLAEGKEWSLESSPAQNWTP
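System: truncated rat Arfgap1 GAP domain / Benchmarks: high control wells lacking Arfgap1, low control full reaction with DMSO / Times: compound-enzyme preincubation 20 min, reaction 120 min, detection 60 min, 25 °C / Repeats: one replicate per compound / Also added: human ARF1(Δ1-17)-GTP substrate / Measured by: Tracer-displacement fluorescence polarization with EDTA stop, 620/688 nm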
ASAP1 inh: ASAP1 ArfGAP inhibition. Q9ULH1. ASAP1-stimulated ARF1 GTP hydrolysis, GDP FP detection. inhibition, % at 16.5 µM. hit rate 0.19% among 360,000. AID 624377; in the data active = inhibition above about 25%;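 note: 0% = vehicle with enzyme and substrate and 100% = no enzyme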
IMP-1 inh: inhibitors of Pseudomonas aeruginosa IMP-1 metallo-beta-lactamase | hit rate 0.45% among 290,000 | AID 1556 | inhibition, % at 5.6 µM | purified IMP-1, nitrocefin hydrolysis, epi-absorbance fluorescence;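 active = inhibition above the mean plus 3 SD of all compounds in the same screening run, cut at about 4.5% in these data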;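 note: 0% = IMP-1 with DMSO and 100% = DMSO wells lacking enzyme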
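System: purified recombinant IMP-1 beta-lactamase. Medium: Zinc- and detergent-supplemented HEPES buffer, pH 7.1. Compound: one 5.6 µM dose […]. Schedule: 15 min preincubation plus 25 min reaction at 25 °C. Technique: Epi-absorbance fluorescence, 480 nm excitation, 530 nm emission.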
ARFGAP1 inh conf: confirmation of rat ARFGAP1 inhibitors; ARFGAP1-stimulated ARF1 GTP hydrolysis, GDP tracer FP; AID 651608; inhibition, % at 16.5 µM; hit rate 30% among 890; shares compounds with ARFGAP1 inh;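 active = average inhibition over triplicates above the hit cutoff set in the earlier primary screen, cut at about 25% in these data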;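 note: 0% = Arfgap1 plus ARF1-GTP with DMSO and 100% = wells lacking Arfgap1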
Target sequence (Q62848 whole entry, looked up): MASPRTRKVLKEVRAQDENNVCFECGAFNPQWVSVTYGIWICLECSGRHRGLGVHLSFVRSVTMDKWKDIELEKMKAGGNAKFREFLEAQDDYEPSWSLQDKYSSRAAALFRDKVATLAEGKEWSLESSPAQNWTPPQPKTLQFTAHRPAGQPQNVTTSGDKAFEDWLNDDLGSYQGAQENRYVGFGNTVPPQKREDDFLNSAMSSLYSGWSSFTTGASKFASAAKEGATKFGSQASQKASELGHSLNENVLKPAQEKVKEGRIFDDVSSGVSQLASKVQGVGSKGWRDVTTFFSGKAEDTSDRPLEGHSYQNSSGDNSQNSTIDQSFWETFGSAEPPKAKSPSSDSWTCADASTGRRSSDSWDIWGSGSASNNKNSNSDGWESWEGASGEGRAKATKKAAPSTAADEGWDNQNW
* hit, by the source's call; ? = inconclusive; . = not tested or not shown.

SMILES	Calb FLC	PHOSPHO1 block	VIM-2 inh	ARFGAP1 inh	ASAP1 inh	IMP-1 inh	ARFGAP1 inh conf
CC1=C(C(=O)N2CCCCCC2)CC(CC(=O)NC2CCCCC2)C(=O)N1CCC1=CCCCC1 (configuration not stated)	.	.	.	5	4	.	.
COc1ccc(-n2nc(C(=O)NCC(=O)Nc3cccc(Cl)c3)c3ccccc3c2=O)cc1OC	32	36	1	28*	6	3	25*
COC(=O)N/N=C/c1ccc(OS(=O)(=O)c2ccc(C)cc2)c(OC)c1	8	19	2	37*	5	1	-4
Cc1cc2[nH]c(=O)c(=O)[nH]c2cc1S(=O)(=O)N1CCC(C)CC1	8	23	-1	32*	-4	-3	8
C[C@@H]1OC(C2CCCCC2)N(C)[C@H]2C[C@H]3c4[nH]c5cccc(-c6ccccc6)c5c4CCN3C(=O)[C@@H]12 (some centres not stated)	.	.	.	-14	7	.	.
Cc1c(C)n(-c2ccccc2)c2ncnc(NCCN(C)C)c12	-12	-11	4	25*	11	-4	-4
CCn1c(-c2ccc(OC)c(OC)c2)n[nH]c1=S	-1	5	-1	0	6	-4	.
Cc1ccc(C(=O)Nc2ccc(N3CCN(S(C)(=O)=O)CC3)cc2)cc1C	14	-6	-3	8	13	-4	.
Cc1cccc(CN2CCC(n3nccc3NC(=O)CCCc3ccccc3)CC2)c1	.	.	.	-1	3	.	.
COC(=O)c1ccc(Nc2nc(-c3ccncc3)nc3ccccc23)cc1	-13	16	3	34*	17	-2	34*
NC(=S)N/N=C/c1ccccc1O	-40	19	-3	-5	2	-3	.
O=C(Nc1cc([N+](=O)[O-])ccc1Cl)c1cccnc1	1	3	0	25*	-10	-4	4
CSCCC(C(=O)Nc1c(C)cccc1C)n1c(-c2cnc(C)cn2)nc2ccccc21 (configuration not stated)	.	.	.	8	8	.	.
COc1ccccc1CCn1cnc(-c2ccccc2OC)c1CC(C)C	.	.	.	-4	10	.	.
Cc1ccc2nc(-c3ccc(C#N)cc3)c(Cc3cccc(F)c3)n2c1	.	.	.	5	7	.	.
Cc1cc(C)c2c(=N)c3ccccc3n(CCCCCCCCn3c4ccccc4c(=N)c4c(C)cc(C)nc43)c2n1	.	.	.	26*	9	.	-1
Cc1nnc2ccc(-c3cccc(NC(=O)c4ccc(Cl)nc4)c3)nn12	4	14	5	27*	9	-4	2
O=[N+]([O-])c1cc(C(F)(F)F)cc([N+](=O)[O-])c1Sc1n[nH]c(C(F)(F)F)n1	32	12	-1	29*	13	-2	-11
CCCS(=O)(=O)c1c(S(=O)(=O)CCC)c2ccc(C(N)=O)cn2c1C(=O)c1ccc(F)cc1	-2	32	-2	2	-1	-1	.
Cc1cc(N2CCN(C(=O)OC(C)(C)C)C[C@H]2C)ccc1N1CC[C@@H](O)C1	.	.	.	-1	-4	.	.
Cc1cc(OCc2cc(C(=O)N(C)C(C)c3ccccn3)no2)cc(C)c1Cl (configuration not stated)	-11	20	-4	0	3	-4	.
CC(C(=O)N1CCCCC1)N(C)CC(=O)Nc1ccc(F)c(F)c1F (configuration not stated)	.	.	.	26*	0	.	5
CCCCn1c(N)c(N(CCOC)C(=O)CCS(=O)(=O)c2ccc(C)cc2)c(=O)[nH]c1=O	.	.	.	4	2	.	.
Brc1ccc(-c2noc3c2-c2nc(-c4ccccc4)sc2CC3)cc1	-6	.	.	27*	15	.	-1
C=CCNC(=S)N1C[C@H]2CON(C)[C@H]2C[C@H]1c1ccccc1Br	.	.	.	-5	2	.	.
SMILES	Calb FLC	PHOSPHO1 block	VIM-2 inh	ARFGAP1 inh	ASAP1 inh	IMP-1 inh	ARFGAP1 inh conf
CCCCOCC1CN(CCCC)S(=O)(=O)c2c(cccc2Sc2ccc(SC)cc2)O1 (configuration not stated)	.	.	.	7	-2	.	.
CC(C)(C)OC(=O)N1CCC[C@H]1C(=O)NCC1CCC(C(=O)O)CC1 (some centres not stated)	-4	5	-3	26*	5	-1	-1
COc1ccc(OC)c(N2C(=O)c3ccccc3C2c2nnnn2-c2ccc3c(c2)OCCO3)c1 (configuration not stated)	.	.	.	10	-9	.	.
O=C(CC1c2cc(F)ccc2C=C(c2ccsc2)N1c1ccc(C#CCCO)cc1)c1ccco1 (configuration not stated)	.	.	.	25*	10	.	-1
Cc1cccc(NC(=O)C2C(c3ccccc3)C2(Cl)Cl)c1 (configuration not stated)	-20	14	-6	28*	-1	-1	9
NC(=O)c1cccc2ccccc12	19	28	-3	11	-2	-1	.
O=C(NCc1ccccc1)[C@@H]1CCCN1C(=O)[C@H]1CCCN1C(=O)c1c(F)cccc1F	.	.	.	-15	2	.	.
CCOc1ccc(NC(=S)Nc2ccc3nsnc3c2)cc1	2	5	1	26*	22	-4	7
OC(c1ccccc1)(c1ccccc1)C1CCN(CCCOc2ccncc2)CC1	.	.	.	8	7	.	.
Nc1nc2c(ncn2[C@@H]2O[C@H](C(=O)NCCCc3ccccc3)[C@@H](O)[C@H]2O)c(=O)[nH]1	.	.	.	-6	10	.	.
NC(Cc1ccc(C(F)(F)F)cc1)c1csc(NC(=O)Nc2ccccc2Cc2ccccc2)n1 (configuration not stated)	.	.	.	33*	-5	.	11
CCCOC(=O)c1ccc(Oc2cn[nH]c2-c2ccc(OC)cc2O)cc1	20	3	-4	30*	12	-4	21
COC(=O)c1cc2c(c3c4cc(F)ccc4n(S(=O)(=O)c4ccccc4)c13)C(=O)N(Cc1ccc(N(C)C)cc1)C2	.	.	.	1	-3	.	.
COc1ccc2c(c1)C(c1ccc(C)o1)=NNC(c1cccnc1)=N2	32	24	-1	25*	-6	-4	1
C=CCN1C(C(=O)OCC)CSCCS1(=O)=O (configuration not stated)	.	.	.	5	7	.	.
COc1ccc2c(c1OC)C(=O)OC2	-2	7	0	7	-7	0	.
COc1cccc(CNC(=O)[C@@H]2CCCN2C(=O)[C@H]2CCCCN2C(=O)c2ccccc2C)c1	.	.	.	4	0	.	.
COc1ccc(-c2cc3ccccc3oc2=O)cc1NC(=O)c1cccnc1	1	22	0	34*	21	-2	34*
COc1ccc(N2CCN(c3ncccc3C#N)CC2)cc1	13	-3	0	0	-11	-3	.
C[C@@H]1CCCCO[C@H](CN(C)S(=O)(=O)c2cccs2)[C@H](C)CN([C@@H](C)CO)C(=O)c2cc(NC(=O)NC3CCCCC3)ccc2O1	.	.	.	25*	-3	.	4
COc1ccc(CCNC(=O)CN(c2ccccc2OC)S(C)(=O)=O)cc1	4	-8	-1	28*	-1	-3	-6
COc1ccc(NC(=O)CN(C)C(=O)c2cn(-c3ccccc3)nc2-c2ccc(Cl)cc2)cc1	13	.	.	27*	1	.	9
